Experimental data collected from several papers.
Observed: cell growth or viability

| SMILES | cell line | test | conditions | quantity | value |
| --- | --- | --- | --- | --- | --- |
| N.N.[Cl][Pt][Cl] | A-431 | SRB |  | EC50 | 1800 nM |
| CC[C@@]1(OC(=O)[C@@H](N)CCCCN)C(=O)OCc2c1cc1n(c2=O)Cc2cc3cc4c(cc3nc2-1)OCO4 | HepG2 | MTT |  | IC50 | 35 nM |
| O=C1[O][Pt]2([NH][C@@H]3CCCC[C@H]3[NH]2)[O]C1=O | PNT2 | MTT | 96 h | IC50 | 1300 nM |
| N.N.[Cl][Pt][Cl] | HEK-293T | XTT | 24 h | IC50 | 64400 nM |
| CC1=C(O)C(=O)C=C2C1=CC=C1[C@@]2(C)CC[C@@]2(C)[C@@H]3C[C@](C)(C(=O)O)CC[C@]3(C)CC[C@]12C | Huh-7 | MTT | 20 µM | inhibition | 77.3% |
| CC[C@@]1(OC(=O)C(C)c2ccc(CC(C)C)cc2)C(=O)OCc2c1cc1n(c2=O)Cc2cc3cc4c(cc3nc2-1)OCO4 (stereo partly shown) | HepG2 | MTT |  | IC50 | > 5000 nM |
| N.N.[Cl][Pt][Cl] | HepG2 | MTT | 20 µM | inhibition | 88.5% |
| CCC1(OC(=O)C(C)c2ccc3cc(OC)ccc3c2)C(=O)OCc2c1cc1n(c2=O)Cc2cc3cc4c(cc3nc2-1)OCO4 (stereo not shown) | HepG2 | MTT |  | IC50 | 3500 nM |
| CCOC(=O)C1=C(N)N(c2ccc(C(=O)OCC)cc2)C(O)=C(C#N)C12C(=O)Nc1ccccc12 (stereo not shown) | HepG2 | MTT | 12.5 µM, 24 h | viability | 33.9% |
| N[C@@H](Cc1ccc(N(CCCl)CCCl)cc1)C(=O)O | HepG2 | CCK-8 | 48 h | IC50 | 36500 nM |
| N.N.[Cl][Pt][Cl] | CCD-18Co | ATP luminescence |  | GI50 | 1.1 µg/mL |
| [N-]=[N+]=[N-] | A-431 | MTT | 3 h | IC50 | > 100000 nM |
| CC[C@@]1(OC(=O)CN)C(=O)OCc2c1cc1n(c2=O)Cc2cc3cc4c(cc3nc2-1)OCO4 | HepG2 | MTT |  | IC50 | 25 nM |
